Calls of active or inactive are those of the source. The rule behind the calls is not given here.
Tests used:
[1] = biological target: T1, Cannabinoid receptor 2 (Homo sapiens, UniProt P34972); experiment: Displacement of [3H]CP,55-940 from recombinant human CB2 receptor expressed in HEK293 EBNA cell membranes after 90 mins by microbeta scintillation counting method
[2] = biological target: T2, Cannabinoid receptor 1 (Homo sapiens, UniProt P21554); experiment: Displacement of [3H]CP,55-940 from recombinant human CB1 receptor expressed in HEK293 EBNA cell membranes at 40 uM after 90 mins by microbeta scintillation counting method relative to control
T2 sequence (P21554 whole entry): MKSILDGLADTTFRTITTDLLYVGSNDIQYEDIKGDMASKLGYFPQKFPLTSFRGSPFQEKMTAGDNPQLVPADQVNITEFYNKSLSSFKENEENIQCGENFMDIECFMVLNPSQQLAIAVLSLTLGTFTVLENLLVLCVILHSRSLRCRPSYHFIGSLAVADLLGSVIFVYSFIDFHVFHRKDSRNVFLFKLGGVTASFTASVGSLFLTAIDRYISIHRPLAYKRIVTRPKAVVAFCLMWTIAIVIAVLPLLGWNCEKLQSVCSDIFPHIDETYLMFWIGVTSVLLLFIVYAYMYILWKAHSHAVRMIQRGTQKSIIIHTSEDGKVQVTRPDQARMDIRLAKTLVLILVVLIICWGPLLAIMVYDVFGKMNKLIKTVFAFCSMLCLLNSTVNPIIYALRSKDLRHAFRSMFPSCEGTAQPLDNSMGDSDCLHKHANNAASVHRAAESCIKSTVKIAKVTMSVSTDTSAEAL
Summary of the method: (§1)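 Competition binding with [³H]-CP55,940 on human CB₁R or CB₂R transfected into HEK293 EBNA cells; each compound screened once at 40 µM for percent displacement of radioligand.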

[3] = biological target: T1, Cannabinoid receptor 2; experiment: Displacement of [3H]CP,55-940 from recombinant human CB2 receptor expressed in HEK293 EBNA cell membranes at 40 uM after 90 mins by microbeta scintillation counting method relative to control; summary of the method: as §1
[4] = biological target: T2, Cannabinoid receptor 1; experiment: Displacement of [3H]CP,55-940 from recombinant human CB1 receptor expressed in HEK293 EBNA cell membranes after 90 mins by microbeta scintillation counting method
[5] = test system: Mus musculus; experiment: Analgesic effect in mouse assessed as elevation in latency response at 1 mg/kg measured after 5 mins by hot plate test; type: functional, organism-based
[6] = biological target: T2, Cannabinoid receptor 1; experiment: Antagonist activity at human CB1 receptor expressed in CHO cell membranes assessed as reduction in GTPgammaS binding after 30 mins by microbeta counting method; type: functional, cell-based
[7] = test system: Mus musculus; experiment: Reversal of delta9-THC-induced analgesic effect in mouse assessed as reduction in delta9-THC-induced elevation in latency response at 2.5 mg/kg measured after 5 mins by hot plate test; type: organism-based; details: in vivo
Summary of the method: (§2)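 Hot-plate test in mice, read as latency to respond to the painful stimulus. Test agent at 2.5 mg/kg was given alone or with the cannabinoid agonist Δ9-THC at 5 mg/kg. […] 7-9 mice per group; means SEM; one-way ANOVA with Student-Newman-Keuls test.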

[8] = test system: Mus musculus; experiment: Analgesic effect in mouse assessed as elevation in latency response at 2.5 mg/kg measured after 5 mins by hot plate test; type: functional, organism-based; summary of the method: as §2

T1 sequence (P34972 whole entry): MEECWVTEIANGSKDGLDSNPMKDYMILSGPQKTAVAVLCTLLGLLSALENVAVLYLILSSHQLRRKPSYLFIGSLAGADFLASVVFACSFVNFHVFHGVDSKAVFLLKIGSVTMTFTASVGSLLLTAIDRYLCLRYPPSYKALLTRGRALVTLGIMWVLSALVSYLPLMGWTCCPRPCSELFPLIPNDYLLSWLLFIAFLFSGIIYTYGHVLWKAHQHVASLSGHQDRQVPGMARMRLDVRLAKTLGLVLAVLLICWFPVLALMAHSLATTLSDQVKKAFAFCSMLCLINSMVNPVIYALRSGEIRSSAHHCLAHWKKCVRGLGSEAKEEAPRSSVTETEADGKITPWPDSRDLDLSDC

Row | Ki [1] | Ki [4] | SMILES | Ki ([1]; read-out: Ki) | inhibition [2] | inhibition [3] | Ki ([4]; read-out: Ki) | Activity [5] | IC50 [6] | Activity [7] | Activity [8]
1 | – | – | Cc1ccc(-c2cc(S(=O)(=O)NC3CCCCCC3)nnc2-c2ccc(C)cc2)cc1 | > 40000 nM | > 70% | < 70% | 800 nM | – | – | – | –
2 | – | – | Cc1ccc(-c2cc(S(=O)(=O)NC3CC4CCC3(C)C4(C)C)nnc2-c2ccc(C)cc2)cc1 (centres undefined) | > 40000 nM | > 70% | < 70% | 1290 nM | – | – | – | –
3 | – | – | Cc1ccc(-c2cc(S(=O)(=O)NC3CC(C)CCC3C(C)C)nnc2-c2ccc(C)cc2)cc1 (centres undefined) | > 40000 nM | > 70% | < 70% | > 10000 nM | – | – | – | –
4 | – | – | Cc1ccc(-c2cc(SNC3CCCC3)nnc2-c2ccc(C)cc2)cc1 | > 40000 nM | > 70% | < 70% | 724 nM | – | – | – | –
5 | – | – | Cc1ccc(Cn2nc(-c3ccc(C)cc3)cc(SNC3CCCCCC3)c2=O)cc1 | > 40000 nM | inactive | inactive | > 40000 nM | – | – | – | –
6 | – | – | Cc1c(C(=O)NN2CCCCC2)nn(-c2ccc(Cl)cc2Cl)c1-c1ccc(Cl)cc1 | – | – | – | – | inactive | – | – | –
7 | – | – | Cc1ccc(-c2cc(SNCC3CCC4CC3C4(C)C)nnc2-c2ccc(C)cc2)cc1 (centres undefined) | > 40000 nM | > 70% | < 70% | 1250 nM | – | – | – | –
8 | – | – | Cc1ccc(-c2cc(SNCC34CC5CC(CC(C5)C3)C4)nnc2-c2ccc(C)cc2)cc1 | > 40000 nM | > 70% | < 70% | 857 nM | – | – | – | –
9 | Nd(Insoluble) | Nd(Insoluble) | Cc1ccc(-c2cc(SNC3CCCCC3)nnc2-c2ccc(C)cc2)cc1 | – | – | – | – | – | – | – | –
10 | – | – | Cc1ccc(-c2cc(SNC3CC(C)CCC3C(C)C)nnc2-c2ccc(C)cc2)cc1 (centres undefined) | > 40000 nM | > 70% | < 70% | 708 nM | – | – | – | –
11 | – | – | Cc1ccc(-c2cc(S(=O)(=O)NC3CCCC3)nnc2-c2ccc(C)cc2)cc1 | > 40000 nM | > 70% | < 70% | 1460 nM | – | – | – | –
12 | – | – | Cc1ccc(-c2cc(SNC3C4(C)CCC(C4)C3(C)C)nnc2-c2ccc(C)cc2)cc1 (centres undefined) | > 40000 nM | > 70% | < 70% | 247 nM | – | – | – | –
13 | – | – | Cc1ccc(-c2cc(SNC3CCCCCC3)nnc2-c2ccc(C)cc2)cc1 | > 40000 nM | > 70% | < 70% | 609 nM | – | – | – | –
14 | – | – | Cc1ccc(-c2cc(S(=O)(=O)NC3CC4CC(C3C)C4(C)C)nnc2-c2ccc(C)cc2)cc1 (centres undefined) | > 40000 nM | > 70% | < 70% | 73.2 nM | – | 550 nM | – | –
15 | – | – | Cc1ccc(-c2cc(SNCCN3CCOCC3)nnc2-c2ccc(C)cc2)cc1 | > 40000 nM | > 70% | < 70% | – | – | – | – | –
16 | – | – | Cc1ccc(-c2cc(SNC3CC4CCC3(C)C4(C)C)nnc2-c2ccc(C)cc2)cc1 (centres undefined) | > 40000 nM | > 70% | < 70% | 44.6 nM | – | 249 nM | – | –
17 | – | – | Cc1ccc(-c2cc(S(=O)(=O)NC3CCCCC3)nnc2-c2ccc(C)cc2)cc1 | > 40000 nM | > 70% | < 70% | 3600 nM | – | – | – | –
18 | – | – | Cc1ccc(Cn2nc(-c3ccc(C)cc3)cc(S(=O)(=O)NC3CCCCCC3)c2=O)cc1 | 2550 nM | > 70% | < 70% | 1190 nM | – | – | Toxic | –
19 | – | – | Cc1ccc(-c2cc(SNC3CC4CC(C3C)C4(C)C)nnc2-c2ccc(C)cc2)cc1 (centres undefined) | > 40000 nM | > 70% | < 70% | 75.5 nM | – | 182 nM | – | inactive
20 | – | – | Cc1ccc(-c2cc(S(=O)(=O)NCC3CCC4CC3C4(C)C)nnc2-c2ccc(C)cc2)cc1 (centres undefined) | > 40000 nM | > 70% | < 70% | > 10000 nM | – | – | – | –

From ChEMBL document CHEMBL4184183, “Novel sulfenamides and sulfonamides based on pyridazinone and pyridazine scaffolds as CB1 receptor ligand antagonists” (Bioorg Med Chem, 2018)
